Publication PMC12495087 (ESMO Open, 2025)

Experiment: phase I study BOS172738-01: safety and tolerability
Type: in vivo, human
How it was run: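 Patients received at least one dose of oral drug given once daily in 28-day cycles. Part A escalated 10–150 mg, by accelerated titration (dose doubling) and then 3+3 Fibonacci steps; part B used 75 mg. AEs were graded by CTCAE v4.03 from first dose to 31 days after last dose. DLTs counted in cycle 1. Missing causality was scored as related and missing grade as grade 3.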

[1] = any causality and grade, overall n = 117
[2] = overall total, n = 117, listed as BOS
[3] = part A, all dose levels, n = 67

## COc1cc2cc(-c3ccc(CC(=O)Nc4cc(C(C)(C)C(F)(F)F)no4)cn3)cnc2cc1OC [BOS172738]
BOS172738-treated patients
  grade ≥3 TEAE of either hypertension or liver enzyme elevations: 2%
All pooled 75 mg, n = 70
  Any TEAE: 70 (100) n (%)
  Any TEAE leading to BOS discontinuation: 13 (19) n (%)
  Any TEAE leading to BOS dose interruption: 46 (66) n (%)
  Any TEAE leading to BOS dose reduction: 14 (20) n (%)
  Any TEAE leading to study discontinuation: 9 (13) n (%)
  Any TEAE related to BOS leading to BOS discontinuation: 6 (9) n (%)
  Any TEAE related to BOS leading to study discontinuation: 2 (3) n (%)
  Any TEAE resulting in death: 3 (4) n (%)
  Any TEAE, grade ≥3: 57 (81) n (%)
  Serious TEAEs related to BOS: 4 (6) n (%)
  Serious TEAEs, any: 35 (50) n (%)
  TEAE related to BOS, CTCAE grade ≥3: Anemia: 4 (6) n (%)
  TEAE related to BOS, CTCAE grade ≥3: Asthenia: 1 (1) n (%)
  TEAE related to BOS, CTCAE grade ≥3: Blood creatinine phosphokinase increased: 14 (20) n (%)
  TEAE related to BOS, CTCAE grade ≥3: Diarrhea: 1 (1) n (%)
  TEAE related to BOS, CTCAE grade ≥3: Hypophosphatemia: 4 (6) n (%)
  TEAE related to BOS, CTCAE grade ≥3: Lymphopenia: 2 (3) n (%)
  TEAE related to BOS, CTCAE grade ≥3: Muscular weakness: 1 (1) n (%)
  TEAE related to BOS, CTCAE grade ≥3: Myositis: 0 n (%)
  TEAE related to BOS, CTCAE grade ≥3: Neutropenia: 2 (3) n (%)
  TEAE related to BOS, CTCAE grade ≥3: Neutrophil count decreased: 9 (13) n (%)
  TEAE related to BOS, any: 57 (81) n (%)
  TEAE related to BOS, grade ≥3: 34 (49) n (%)
[1]
  TEAE: anemia: 46 (39%) n (%)
  TEAE: aspartate aminotransferase increased: 48 (41%) n (%)
  TEAE: blood creatine phosphokinase increased: 72 (62%) n (%)
  TEAE: constipation: 30 (26%) n (%)
  TEAE: diarrhea: 41 (35%) n (%)
  TEAE: dyspnea: 34 (29%) n (%)
  TEAE: facial edema: 31 (26%) n (%)
  TEAE: fatigue: 33 (28%) n (%)
  TEAE: hypophosphatemia: 31 (26%) n (%)
Final data cut-off, 117 patients
  treatment discontinued due to TEAEs: 20%
In total
  myositis leading to dose interruption: 6%
In vivo
  severity of BOS172738-related TEAEs: mostly grade 1-2
overall
  TEAE resulting in death: dyspnea: 2%
  patients discontinued from the study due to BOS172738-related TEAEs: 4%
Overall n = 117
  deaths considered related to BOS172738: None
  serious TEAE related to BOS172738: muscular weakness: 3 (3%) n (%)
  serious TEAE related to BOS172738: myositis: 2 (2%) n (%)
  serious TEAE: anemia: 4 (3%) n (%)
  serious TEAE: dyspnea: 8 (7%) n (%)
  serious TEAE: pneumonia: 7 (6%) n (%)
Overall total, n = 117
  Any TEAE: 117 (100) n (%)
  Any TEAE leading to BOS discontinuation: 30 (26%) n (%)
  Any TEAE leading to BOS dose interruption: 78 (67%) n (%)
  Any TEAE leading to study discontinuation: 18 (15) n (%)
  Any TEAE related to BOS leading to BOS discontinuation: 16 (14%) n (%)
  Any TEAE related to BOS leading to study discontinuation: 5 (4) n (%)
  Any TEAE resulting in death: 11 (9%) n (%)
  Any TEAE, grade ≥3: 98 (84%) n (%)
  Serious TEAEs related to BOS: 16 (14%) n (%)
  Serious TEAEs, any: 67 (57%) n (%)
  TEAE related to BOS, CTCAE grade ≥3: Anemia: 10 (9%) n (%)
  TEAE related to BOS, CTCAE grade ≥3: Asthenia: 2 (2) n (%)
  TEAE related to BOS, CTCAE grade ≥3: Blood creatinine phosphokinase increased: 29 (25%) n (%)
  TEAE related to BOS, CTCAE grade ≥3: Diarrhea: 3 (3) n (%)
  TEAE related to BOS, CTCAE grade ≥3: Hypophosphatemia: 6 (5) n (%)
  TEAE related to BOS, CTCAE grade ≥3: Lymphopenia: 3 (3) n (%)
  TEAE related to BOS, CTCAE grade ≥3: Muscular weakness: 3 (3) n (%)
  TEAE related to BOS, CTCAE grade ≥3: Myositis: 2 (2) n (%)
  TEAE related to BOS, CTCAE grade ≥3: Neutropenia: 4 (3) n (%)
  TEAE related to BOS, CTCAE grade ≥3: Neutrophil count decreased: 12 (10%) n (%)
  TEAE related to BOS, any: 99 (85%) n (%)
  TEAE related to BOS, grade ≥3: 63 (54%) n (%)
[2]
  Any TEAE leading to BOS discontinuation: 30 (26) n (%)
  Any TEAE leading to BOS dose interruption: 78 (67) n (%)
  Any TEAE leading to BOS dose reduction: 29 (25) n (%)
  Any TEAE related to BOS leading to BOS discontinuation: 16 (14) n (%)
  Any TEAE resulting in death: 11 (9) n (%)
  Any TEAE, grade ≥3: 98 (84) n (%)
  Serious TEAEs, any: 67 (57) n (%)
  TEAE related to BOS, CTCAE grade ≥3: Anemia: 10 (9) n (%)
  TEAE related to BOS, CTCAE grade ≥3: Blood creatinine phosphokinase increased: 29 (25) n (%)
  TEAE related to BOS, CTCAE grade ≥3: Neutrophil count decreased: 12 (10) n (%)
  TEAE related to BOS, any: 99 (85) n (%)
  TEAE related to BOS, grade ≥3: 63 (54) n (%)
Part A, 75 mg cohort
  DLT event (one patient): blood creatine phosphokinase increased
Part A, 100 mg cohort
  DLT event (one patient): muscle weakness and blood creatine phosphokinase increased
Part A, 150 mg cohort
  DLT event (one patient): capillary leak syndrome
Part A, 10-150 mg orally once daily
  maximum tolerated dose (MTD): not reached
Part A, 10-150 mg orally once daily, cycle 1
  patients with dose-limiting toxicities: three
[3]
  Any TEAE: 67 (100) n (%)
  Any TEAE leading to BOS discontinuation: 23 (34) n (%)
  Any TEAE leading to BOS dose interruption: 45 (67) n (%)
  Any TEAE leading to BOS dose reduction: 19 (28) n (%)
  Any TEAE leading to study discontinuation: 11 (16) n (%)
  Any TEAE related to BOS leading to BOS discontinuation: 14 (21) n (%)
  Any TEAE related to BOS leading to study discontinuation: 4 (6) n (%)
  Any TEAE resulting in death: 9 (13) n (%)
  Any TEAE, grade ≥3: 57 (85) n (%)
  Serious TEAEs related to BOS: 12 (18) n (%)
  Serious TEAEs, any: 39 (58) n (%)
  TEAE related to BOS, CTCAE grade ≥3: Anemia: 7 (10) n (%)
  TEAE related to BOS, CTCAE grade ≥3: Asthenia: 2 (3) n (%)
  TEAE related to BOS, CTCAE grade ≥3: Blood creatinine phosphokinase increased: 19 (28) n (%)
  TEAE related to BOS, CTCAE grade ≥3: Diarrhea: 3 (4) n (%)
  TEAE related to BOS, CTCAE grade ≥3: Hypophosphatemia: 3 (4) n (%)
  TEAE related to BOS, CTCAE grade ≥3: Lymphopenia: 1 (1) n (%)
  TEAE related to BOS, CTCAE grade ≥3: Muscular weakness: 3 (4) n (%)
  TEAE related to BOS, CTCAE grade ≥3: Myositis: 2 (3) n (%)
  TEAE related to BOS, CTCAE grade ≥3: Neutropenia: 4 (6) n (%)
  TEAE related to BOS, CTCAE grade ≥3: Neutrophil count decreased: 5 (7) n (%)
